In ChEMBL document CHEMBL3808321, “LAT-1 activity of meta-substituted phenylalanine and tyrosine analogs” (Bioorg Med Chem Lett, 2016) one finds inhibition, Activity and IC50 data, which are given here for 25 molecules.

Test [1] has as its target T1, Large neutral amino acids transporter small subunit 1 (Homo sapiens, UniProt Q01650). Nature of the test: Inhibition of human LAT1 expressed in HEK cells assessed as reduction in uptake of [3H]-gabapentin at 200 uM after 3 mins by scintillation counting based cis-inhibition assay. It counts as cell-based. The conditions noted are these: HEK293. The gist of the method:
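HEK cells stably transfected with human LAT-1 cDNA. Test agent at 200 μM competed with [3H]-gabapentin for cellular uptake. Results are % inhibition relative to background signal without inhibitor, with mean of at least three experiments.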

For test [2], the target named is T1, Large neutral amino acids transporter small subunit 1. The experiment in a line: Substrate activity at human LAT1 expressed in HEK cells assessed as efflux rate of [3H]-gabapentin at 200 uM after 5 to 180 secs by scintillation counting based trans-stimulation assay. It is filed as cell-based. The conditions noted are these: HEK293. The gist of the method: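 HEK-hLAT1 cells were preloaded with [3H]-gabapentin, then incubated with test agent at 200 μM. Efflux rate (fmol/min) was compared with efflux in the agent's absence and with L-leucine and L-arginine as positive and negative controls and L-phenylalanine and L-tyrosine as parent amino acids. Mean of at least three experiments.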

Test [3] has the same target. Nature of the test: Inhibition of human LAT1 expressed in HEK cells assessed as reduction in uptake of [3H]-gabapentin after 3 mins by scintillation counting based cis-inhibition assay. It is filed as cell-based, HEK293.

T1 sequence (Q01650 whole entry): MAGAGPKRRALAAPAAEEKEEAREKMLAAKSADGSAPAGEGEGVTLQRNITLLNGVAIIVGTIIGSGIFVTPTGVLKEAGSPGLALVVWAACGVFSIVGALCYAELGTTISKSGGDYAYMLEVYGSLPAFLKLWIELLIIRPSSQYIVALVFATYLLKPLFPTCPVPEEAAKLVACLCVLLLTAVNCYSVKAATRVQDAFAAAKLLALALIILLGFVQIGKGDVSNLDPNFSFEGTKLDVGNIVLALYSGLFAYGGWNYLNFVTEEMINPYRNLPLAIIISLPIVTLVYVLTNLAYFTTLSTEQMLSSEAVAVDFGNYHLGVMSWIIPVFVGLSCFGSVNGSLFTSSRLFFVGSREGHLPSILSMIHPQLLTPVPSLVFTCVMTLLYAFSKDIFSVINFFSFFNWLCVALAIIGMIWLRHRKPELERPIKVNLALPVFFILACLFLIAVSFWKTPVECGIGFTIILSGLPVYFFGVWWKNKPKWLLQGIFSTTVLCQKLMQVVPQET

For the molecule `CC(C)(C)c1cc(C[C@H](N)C(=O)O)ccc1O`, the inhibition in test [1] is 81%. For the same molecule, in test [2], the Activity came out at 1.5 fmol/min.
`N[C@@H](Cc1ccccc1)C(=O)O`: the inhibition in test [1] came out at 85%. Further, in test [2], the Activity was 3.6 fmol/min.
The matching figures for `N[C@@H](Cc1ccc(O)c(I)c1)C(=O)O`: 77% and 2.4 fmol/min.
Consider `N=C(N)NCCC[C@H](N)C(=O)O`, for which the inhibition in test [1] is 49%. Further, the Activity in test [2] is 0.8 fmol/min.
For the molecule `CC(C)c1cccc(C[C@H](N)C(=O)O)c1`, in test [1], the inhibition was found to be 91%. Moreover, in test [2], the Activity is 1.7 fmol/min.
On the same counts, the results for `CC(C)C[C@H](N)C(=O)O` are 78% and 3.5 fmol/min.
On to `Cc1ccc(C[C@H](N)C(=O)O)cc1`, for which, in test [1], the inhibition was 86%. In addition, the Activity in test [2] worked out at 2.7 fmol/min.
As to `N[C@@H](Cc1cccc(I)c1)C(=O)O`, the inhibition in test [1] turned out to be 91%. Further, the Activity in test [2] worked out at 1.9 fmol/min.
For `CC(C)(C)c1cccc(C[C@H](N)C(=O)O)c1`, the inhibition in test [1] came out at 87%. For the same molecule, the Activity in test [2] turned out to be 1.5 fmol/min.
For `N[C@@H](Cc1ccc(O)c(-c2ccccc2)c1)C(=O)O`, the inhibition in test [1] was 83%. Moreover, the Activity in test [2] was 1.2 fmol/min.
On the same counts, the results for `N[C@@H](Cc1ccc(O)c(Cl)c1)C(=O)O` are 63% and 2.7 fmol/min.
With `N[C@@H](Cc1ccc(O)c(F)c1)C(=O)O`, the inhibition in test [1] was 63%. Further, the Activity in test [2] was 3 fmol/min.
Take `Cc1cc(C[C@H](N)C(=O)O)ccc1O`: in test [1], the inhibition was 56%. Besides, the Activity in test [2] amounted to 3.3 fmol/min.
As for `N[C@@H](Cc1cccc(Br)c1)C(=O)O`, the inhibition in test [1] came to 86%. Further, the Activity in test [2] came out at 3 fmol/min.
`N[C@@H](Cc1cccc(Cl)c1)C(=O)O`: the inhibition in test [1] was found to be 84%. Further, the Activity in test [2] came to 2.6 fmol/min.
With `N[C@@H](Cc1cccc(Cc2ccccc2)c1)C(=O)O`, in test [1], the inhibition was 98%. Further, in test [2], the Activity turned out to be 0.8 fmol/min. Also, the IC50 in test [3] is 7.3 µM.
As for `N[C@@H](Cc1ccc(O)c(Br)c1)C(=O)O`, in test [1], the inhibition came out at 86%. The Activity in test [2] amounted to 1.8 fmol/min.
For the molecule `N[C@@H](Cc1cccc(-c2ccccc2)c1)C(=O)O`, the inhibition in test [1] worked out at 98%. Moreover, the Activity in test [2] stood at 0.8 fmol/min. In addition, the IC50 in test [3] came to 6.6 µM.
Turning to `N[C@@H](Cc1ccc(O)c(Cc2ccccc2)c1)C(=O)O`, the inhibition in test [1] came to 96%. The Activity in test [2] worked out at 1.3 fmol/min. In addition, in test [3], the IC50 stood at 9.1 µM.
On to `COc1ccc(C[C@H](N)C(=O)O)cc1C`, for which the inhibition in test [1] was 75%. For the same molecule, the Activity in test [2] is 2.9 fmol/min.
`N[C@@H](Cc1cccc(F)c1)C(=O)O`: the inhibition in test [1] was 79%. The Activity in test [2] stood at 2.3 fmol/min.
For the molecule `CCc1cccc(C[C@H](N)C(=O)O)c1`, in test [1], the inhibition was 77%. Further, the Activity in test [2] worked out at 3.1 fmol/min.
On to `CC(C)c1cc(C[C@H](N)C(=O)O)ccc1O`, for which the inhibition in test [1] worked out at 80%. Moreover, the Activity in test [2] was determined as 2.8 fmol/min.
For the molecule `N[C@@H](Cc1ccc(O)cc1)C(=O)O`, in test [1], the inhibition is 68%. Further, in test [2], the Activity stood at 2.1 fmol/min.
Take `CCc1cc(C[C@H](N)C(=O)O)ccc1O`: the inhibition in test [1] is 68%. Moreover, the Activity in test [2] was found to be 2.4 fmol/min.

Usually inhibition stands for how much of the control response was suppressed. One may read the IC50 as the point on the concentration scale where inhibition reaches its midpoint.
